# Source: PubChem
# NTR1 ag: NTR1 (human) agonism | P30989 | NTR1-U2OS beta-arrestin-GFP spot imaging, agonist mode | activation, % at 20 µM | hit rate 0.17% among 330,000;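 active = activation at or above 40% of the spot to cytoplasm intensity ratio, with at least 20 cells analyzed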
# MC4R antagonist: human MC4R antagonism in cAMP assay; P32245; MC4R-expressing cells, MTII-stimulated cAMP, LANCE TR-FRET; inhibition, % at 6.5 µM; hit rate 0.48% among 360,000;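 active = inhibition above its plate's cutoff, the mean of tested wells on that plate plus 3 SD, cut at about 29% in these data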
# Target sequence (P32245 whole entry, looked up): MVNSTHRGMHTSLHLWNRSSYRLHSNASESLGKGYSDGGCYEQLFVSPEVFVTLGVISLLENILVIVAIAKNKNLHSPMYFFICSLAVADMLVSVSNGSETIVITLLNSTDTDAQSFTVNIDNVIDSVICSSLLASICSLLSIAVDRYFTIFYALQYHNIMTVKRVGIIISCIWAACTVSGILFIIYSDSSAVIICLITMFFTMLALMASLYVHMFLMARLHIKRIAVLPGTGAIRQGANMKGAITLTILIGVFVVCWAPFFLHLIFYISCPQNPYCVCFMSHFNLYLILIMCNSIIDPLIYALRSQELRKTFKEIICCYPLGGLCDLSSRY
#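 Material: human MC4R-expressing U2OS cells. Probe or stimulus: Melanotan II challenge. Dosing: 6.5 µM single dose. Times: 30-min compound, 1-h challenge, 1-h detection, room temperature. Technique: TR-FRET with Eu-cAMP and labeled anti-cAMP, 671 nm. Replication: singlicate.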
# TAG inh: reduces triacylglycerol accumulation in H9c2 cells; Nile Red lipid (TAG) fluorescence; cells loaded with 200 µM oleic acid; inhibition, % at 12.5 µM; hit rate 0.66% among 230,000; AID 651582;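 active = pattern-corrected inhibition of lipid staining of at least 50% with the nuclear-stain viability signal not falling by more than 50%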
# TbMetRS inhib: Trypanosoma brucei MetRS inhibition | purified T. brucei MetRS, ATP depletion, Kinase-Glo luminescence | inhibition, % at 11.9 µM | hit rate 0.4% among 360,000 | AID 624268;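 active = inhibition above a per-plate cutoff of the control wells' mean inhibition plus 3 SD, cut at about 5.5% in these data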
#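 Test system: purified T. brucei MetRS enzyme. Also added: ATP, methionine and E. coli bulk tRNA substrates. Compound: 11.9 µM single point. Schedule: 15 min enzyme-compound preincubation, 2 h reaction, 10 min detection, 25 °C. Signal: luciferase luminescence of residual ATP, Kinase-Glo. Evaluation: percent inhibition versus plate control medians. Controls: DMSO wells, low control.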
# aDG glyco act: alpha-DG glycosylation activation | Pro5-aDG cells, alpha-DG glycosylation AlphaScreen (IIH6); 0% Pro5, 100% B10-LARGE cell signal | activation, % at 10 µM | hit rate 0.22% among 360,000;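 active = activation of at least 8% versus controls, or a plate z-score of at least 8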;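 note: Pro5 are CHO cells carrying HIG-tagged alpha-DG that lacks glycosylation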
# MC4R barr agon: agonists of human melanocortin 4 receptor (MC4R) beta-arrestin. hit rate 0.98% among 360,000. P32245. AID 540308. U2OS MC4R beta-arrestin complementation, luminescence; percent of melanotan II response, DMSO zero. activation, % at 8.9 µM;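 active = activation above a per-plate cutoff, the mean activation of sample wells on that plate plus 3 SD, cut at about 8% in these data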
# H9c2 TAG conf: confirmation of triacylglycerol accumulation inhibitors. shares compounds with TAG inh. H9c2 lipid accumulation, Nile Red fluorescence; cells loaded with 200 µM oleic acid. inhibition, % at 12.5 µM. hit rate 71% among 990. AID 651629;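 active = mean inhibition across replicates of 40% or more; inactive = mean inhibition below 40%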
# Numbers stand for hits; – = inactive; · = no result given. Shown are actives, neighbours in structure and some others; about 2.4% of the full set was active somewhere.
SMILES,NTR1 ag,MC4R antagonist,TAG inh,TbMetRS inhib,aDG glyco act,MC4R barr agon,H9c2 TAG conf
Cc1ccc(-c2nc3c(Cl)cc(C(F)(F)F)cn3c2Cc2ccsc2)cc1,·,·,·,–,–,·,·
COc1ccc(-n2nc(C(=O)Nc3ccc4c(c3)OCO4)c3c4ccccc4n(C)c3c2=O)cc1,–,–,66.3,–,–,–,43.6
CCc1nc(C)c(C(=O)N2CCCC(C(=O)Nc3cccc(-c4cccc(C)c4)c3)C2)o1 (configuration not stated),–,–,50,–,–,–,47
CCOC(=O)C(=O)N(C)c1c(CC)nc2c(OCCC3CCCCC3)cccn12,·,–,119,–,–,–,–
CCOC(=O)c1cnc2ccc(OCC)cc2c1N1CCN(c2ccccc2)CC1,–,–,52.8,–,–,–,–
O=C(NC1CCCCC1)C(c1ccccc1)N(Cc1ccc2c(c1)OCO2)C(=O)c1cnsn1 (configuration not stated),–,–,59,–,–,–,41
CCc1nc2ccc(C(=O)N(C)CCN(C)C)cn2c1N(CC)C(=O)NCCc1ccccc1,·,–,–,–,–,–,·
CCOC(=O)[C@H]1[C@H]2COc3ccc(C)cc3[C@@H]2N2C(=O)c3cc(Br)ccc3NC(=O)[C@@]12C,–,–,67,–,–,–,77
O=C(Nc1ccc2oc(-c3cccnc3)nc2c1)c1cc2ccccc2o1,–,–,51.9,–,–,–,–
COc1ccc([N+](=O)[O-])cc1CN1CCN(c2ncc(Cc3ccccc3)cn2)CC1,·,·,·,–,–,·,·
Cc1sc2nc(C)n(/N=C/c3ccc(O)cc3O)c(=O)c2c1C,–,–,–,–,–,–,·
CC(=O)N(O)c1ccc(C=Cc2ccccc2)cc1,·,·,·,–,–,·,·
C[C@@H]1CN([C@H](C)CO)C(=O)c2c(c3ccccc3n2C)-c2ccccc2CO[C@H]1CN(C)Cc1ccc(Oc2ccccc2)cc1,·,–,59,–,–,–,74
C[C@H](c1ccccc1)N1C[C@@H](COCc2ccccc2)Oc2cc(N3CC[C@@H](N(C)C)C3)ccc2S1(=O)=O,·,·,·,–,–,·,·
Cc1ccc(CN(C)C(=O)CN2C(=O)NC3(CCCc4ccccc43)C2=O)c(C)c1 (configuration not stated),–,–,51,–,–,–,40
Cn1nnc2c[n+](CC(=O)c3ccc(Cl)cc3)cc(Br)c21,–,–,58.9,–,–,–,68.7
C[C@@]12C(=O)Nc3ccc(Br)cc3C(=O)N1[C@H]1c3cc(Br)ccc3OC[C@@H]1[C@@H]2c1ccccc1,–,–,73,–,–,–,62
Cc1cccc(C)c1NC(=O)C(c1ccc(C#N)cc1)n1c(=O)c(-c2ccccc2)nc2ccccc21 (configuration not stated),·,·,·,–,–,·,·
C[C@@H]1CN([C@@H](C)CO)C(=O)c2cccc(NC(=O)Nc3ccc(F)cc3)c2O[C@@H]1CN(C)Cc1ccc(Oc2ccccc2)cc1,–,–,73,–,–,–,81
Cc1ccc(Cn2c(C(C)Nc3nc(-c4ccc(Cl)c([N+](=O)[O-])c4)cs3)nc3cc(C(F)(F)F)ccc32)cc1 (configuration not stated),–,–,70,–,–,–,71
Clc1ccc(-c2csc(NNC3=NCCCCC3)n2)cc1,–,–,148,–,–,–,132
CCCSc1nc(SCC(=O)NCc2ccccc2)c2c3c(sc2n1)COC(C)(CC)C3 (configuration not stated),–,–,63.1,–,–,–,47.8
CCC(c1nnnn1-c1ccc2c(c1)OCCO2)N1CCN(c2ccccn2)CC1 (configuration not stated),·,·,·,–,–,·,·
Cc1cccc(-c2cnc(C(O)c3ccc(F)c(C)c3)[nH]2)c1 (configuration not stated),·,–,–,–,–,–,·
COc1cc(C(=O)COC(=O)c2ccc([N+](=O)[O-])o2)cc(OC)c1OC,–,–,–,–,–,–,·
SMILES,NTR1 ag,MC4R antagonist,TAG inh,TbMetRS inhib,aDG glyco act,MC4R barr agon,H9c2 TAG conf
COc1ccc(-n2nc(C(=O)Nc3ccc(OC)c(OC)c3)c3c4ccccc4n(C)c3c2=O)cc1,–,–,81.8,–,–,–,–
CCSc1cnnc2ccccc12,·,–,–,–,–,–,·
CC1(C(=O)Nc2nccs2)CCN1C(=O)CC(c1ccccc1)c1ccccc1 (configuration not stated),·,–,–,–,–,–,·
C(=N\Nc1nc2ccccc2[nH]1)/c1ccccn1,·,–,–,–,–,–,·
CCCCCCCCN1C(=O)[C@H](CC(=O)NCc2cccc(C(F)(F)F)c2)C[C@@]2(C(=O)OC)CC(C)(C)CC=C12,·,·,·,–,–,·,·
COc1ccc(NC(=O)COC(=O)c2ccc3c(c2)OCCO3)cc1,·,–,–,–,–,–,·
Cc1nc2c(OCc3ccc(Cl)cc3)cccn2c1N(C)C(=O)CCC1CCCC1,·,–,–,–,–,–,·
COc1cc(C#Cc2c(-c3cncn3C)n(C)c3ccc(-c4cnc(N5CCOCC5)nc4)cc23)cc(OC)c1,–,–,73,–,–,–,65
Cc1ccc2c(c1)c1c3n2CCN(C(=O)CN2CCN(C)CC2)C3CCC1 (configuration not stated),–,–,–,–,–,–,·
CCCc1nc2oc3c(NCCN(C)C)ncnc3c2c2c1CCCC2,–,–,58,–,–,–,–
COc1cc([C@@H]2c3cc4c(cc3[C@H](O)[C@H]3COC(=O)[C@H]23)OCO4)cc(OC)c1OC,–,–,50.1,–,–,–,48.5
CCCC(C(=O)NC(C)(C)C)N(Cc1ccccc1)C(=O)c1snc(C(N)=O)c1N (configuration not stated),·,–,69,–,–,–,–
COCCOC(=O)c1[nH]c2c(c1C)C(=O)CC(c1ccccc1)C2 (configuration not stated),–,–,80,–,–,–,47
CCOC(=O)N1CCN(c2ccc(Cl)cc2)CC1,–,–,·,–,–,–,·
